Paper PMC3217170 (Biochimica et biophysica acta, 2011)

Legend:
PKCθ = PKCθ translocation to membranes; format: cell-based, rat; details: CCK, 1 min incubation; p<0.05; mean±S.E., 5 independent experiments
Procedure, shortened: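 Acini stimulated with CCK for 1 min or TPA for 5 min, then homogenized in Tris pH 7.5 buffer with EGTA/EDTA, vanadate, PMSF and protease inhibitors. The cleared supernatant was spun at 60,000×g for 30 min at 4 °C. The membrane pellet was washed, solubilized in Triton/deoxycholate buffer, sonicated and spun at 10,000×g. Western blot used anti-PKCθ; calpain and E-cadherin served as fraction markers. Results given as % control; 5 experiments.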

PI-3 kinase = details: pancreatic acinar cells; ref [67]; cited from earlier work
PYK2/CAKβ = details: pancreatic acinar cells; ref [17]; cited from earlier work
CrKII = details: pancreatic acinar cells; ref [66]; cited from earlier work
PKCδ = details: pancreatic acinar cells, cited from earlier work
PKCθ / tubulin = assay: Co-IP association of PKCθ with tubulin; format: cell-based, rat
Procedure, shortened: (§1)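 Rat pancreatic acini are dispersed by collagenase and preincubated 2 hrs at 37 °C in HEPES (pH 7.45) incubation solution, then left unstimulated or given CCK (10 nM) or TPA (1 μM). Cells are lysed in CelLytic buffer with vanadate, PMSF and protease inhibitors. Lysate (750 μg/ml) is immunoprecipitated overnight at 4 °C with 4 μg anti-PKCθ plus protein G-agarose, PBS-washed, then analysed by SDS-PAGE/Western blot; ≥3 experiments.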

[1] = tested on: PKCθ (pT538) in pancreatic acini; assay: PKCθ T538 phosphorylation in rat pancreatic acini; format: cell-based
PKCθ / Cbl = assay: Co-IP association of PKCθ with Cbl; format: cell-based, rat; details: CCK 10 nM or TPA 1 μM, data not shown
PKD (pS744/748) = assay: PKD phosphorylation stimulated by CCK or TPA; format: cell-based, rat; details: CCK 10 nM, 2.5 min, no inhibitor; p<0.05
Procedure, shortened: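 Collagenase-dispersed rat acini preincubated 3 h ± 20 μM PKCθ pseudosubstrate, then CCK (10 nM, 2.5 min) or TPA (1 μM, 5 min), and lysed. Equal protein Western-blotted for pY311 PKCδ, pS744/748 PKD, pS338 RafC or pY416 Src, with total PKCθ and α/β tubulin as loading controls. Bands quantified by densitometry in the linear range. ≥3 experiments; mean±SEM; paired t-test.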

Lyn = details: pancreatic acinar cells; ref [64]; cited from earlier work
[2] = tested on: pancreatic acini (amylase secretion); assay: Amylase release from pancreatic acini; format: cell-based, rat; details: 15 minutes, basal 1.7±0.2, mean±S.E., 6 experiments
Procedure, shortened: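 Rat pancreatic acini from collagenase digestion; 2 h preincubation ± 20 μM PKCθ pseudosubstrate in HEPES-buffered (pH 7.45) standard incubation solution, then 15 min with secretagogue. Medium amylase measured with Phadebas reagent and expressed as % of total cellular amylase released during incubation. Means±S.E.; paired Student's t-test.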

PKCθ / Akt = assay: Co-IP association of PKCθ with Akt; format: cell-based, rat; details: CCK 10 nM or TPA 1 μM, 2.5 min, 3 independent experiments
PKCθ / RafC = assay: Co-IP association of PKCθ with RafC; format: cell-based, rat; details: 2.5 min, 3 independent experiments
PKCθ / RafA = assay: Co-IP association of PKCθ with RafA; format: cell-based, rat; details: 2.5 min, 3 independent experiments
pT538 PKCθ = assay: PKCθ immunofluorescence-cytochemistry; format: cell-based, rat; details: TPA 1 μM or CCK 10 nM, 10 minutes; 4 independent experiments
Procedure, shortened: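 Acini left untreated or given TPA 1 μM or CCK 10 nM for 10 min, then washed, fixed, permeabilized and cytocentrifuged onto poly-L-lysine slides. Labelled overnight at 4 °C with rabbit anti-pT538 PKCθ and mouse anti-E-cadherin (1:500), detected with Alexa 488/555 secondaries, nuclei stained with DAPI. Isotype-matched primary as negative control; 4 experiments.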

PKCθ / Lyn = assay: Co-IP association of PKCθ with Lyn; format: cell-based, rat; details: 2.5 min, 3 independent experiments
PKCθ / RafB = assay: Co-IP association of PKCθ with RafB; format: cell-based, rat
Procedure, shortened: as §1

CCKA receptor = CCKA receptor mediation of PKCθ T538 phosphorylation in pancreatic acini; format: cell-based, rat; details: from CCK-JMV versus CCK maximal effect
PKCθ / MALT-1 = assay: Co-IP association of PKCθ with MALT-1; format: cell-based, rat; details: CCK 10 nM or TPA 1 μM, data not shown
PKCθ / p85 PI3K = assay: Co-IP association of PKCθ with p85 PI3K; format: cell-based, rat
Procedure, shortened: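 Rat acini stimulated with CCK 10 nM or TPA 1 μM, then lysed in CelLytic buffer with vanadate, PMSF and protease inhibitors. Lysate (750 μg/ml) incubated overnight at 4 °C with 4 μg antibody and protein G-agarose. Immunoprecipitates washed with PBS, then analysed by SDS-PAGE and Western blotting.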

phospholipase D = details: pancreatic acinar cells; ref [67]; cited from earlier work
PKCmu (PKD1) = details: pancreatic acinar cells; no reference printed at this sentence; cited from earlier work
PKCθ / 14-3-3γ = assay: Co-IP association of PKCθ with 14-3-3γ; format: cell-based, rat; details: CCK 10 nM or TPA 1 μM, data not shown

## COOH-terminal octapeptide of cholecystokinin [CCK]
PKCθ
  membrane associated PKCθ: 216±34 % of control
PI-3 kinase
  CCKA receptor state mediating PI-3 kinase activation: mediated entirely by the activation of the high affinity receptor state
PYK2/CAKβ
  share of maximal PYK2/CAKβ activation due to high affinity CCKA receptor state: 20%
CrKII
  CCKA receptor state mediating CrKII phosphorylation: mediated only through activation of the low affinity CCKA receptor state
PKCδ; no reference printed at this sentence
  CCK concentration required to fully activate PKCδ: 100 nM
PKCδ; ref [14]
  CCKA receptor state mediating PKCδ activation: mediated only through activation of the low affinity CCKA receptor state
PKCθ / tubulin
  association of PKCθ with tubulin: but not an association with p85 PI3K, PKD1, RafB, Bcl-10, Cbl, MALT-1, tubulin
[1]; 10 nM, 1 minute, 4–5 independent experiments, mean±S.E.
  maximal stimulation of T538 phosphorylation of PKCθ: 239±25 % of control
[1]; dose-response, 1 minute
  concentration of maximal effect, T538 PKCθ phosphorylation: 10 nM
[1]; isolated rat pancreatic acini, 5 minutes, Western blot, 5 independent experiments
  stimulation of PKCθ phosphorylation (pT538), secretagogues: stimulated a significant increase
[1]; pancreatic acinar cells
  lowest concentration with detectable T538 PKCθ phosphorylation: 0.1 nM
[1]; read-out: half-maximal effect (EC50), T538 PKCθ phosphorylation, dose-response, 1 minute, 4–5 independent experiments, GraphPad 5.0
  EC50: 174 ± 8 pM
[1]; time course, 5 independent experiments
  tmax of pT538 PKCθ phosphorylation: 0.78±0.08 min
[1]; time course, 1 min, 5 independent experiments, mean±S.E.
  pT538 PKCθ phosphorylation, maximum at about 1 min: 197±19 % of control
[1]; time course, 30 min, 5 independent experiments, mean±S.E.
  pT538 PKCθ phosphorylation at 30 min: 145±11 % of control
PKCθ / Cbl
  association of PKCθ with Cbl: but not with MALT-1, Bcl-10, 14-3-3γ or Cbl
PKD (pS744/748)
  phosphorylation of PKD stimulated by CCK: 19.4±3.69 folds over control
Lyn
  share of Lyn activation due to high affinity CCKA receptor state: 60%
[2]; CCK 0.03 nM
  Amylase secretion (% total), −PKCθ inhibitor: 5.1±0.8 % total
[2]; CCK 0.1 nM
  Amylase secretion (% total), −PKCθ inhibitor: 7.1±0.6 % total
[2]; CCK 100 nM
  Amylase secretion (% total), −PKCθ inhibitor: 4.5±0.4 % total
PKCθ / Akt
  association of PKCθ with Akt: increase in the association
PKCθ / RafC; CCK 10 nM or TPA 1 μM
  association of PKCθ with RafC: increase in the association
PKCθ / RafC; CCK 0.1–1–10 nM or CCK-JMV
  direct association of PKCθ with RafC at low CCK concentration or with CCK-JMV: observed also at low CCK concentration
PKCθ / RafA; CCK 10 nM or TPA 1 μM
  association of PKCθ with RafA: increase in the association
PKCθ / RafA; CCK 0.1–1–10 nM or CCK-JMV
  direct association of PKCθ with RafA at low CCK concentration or with CCK-JMV: observed also at low CCK concentration
pT538 PKCθ
  phosphoT538 PKCθ in the membrane (immunofluorescence): increased in the membrane
PKCθ / Lyn; CCK 10 nM or TPA 1 μM
  association of PKCθ with Lyn: increase in the association
PKCθ / Lyn; CCK 0.1–1–10 nM or CCK-JMV
  direct association of PKCθ with Lyn at low CCK concentration or with CCK-JMV: observed also at low CCK concentration
PKCθ / RafB
  association of PKCθ with RafB: but not an association with p85 PI3K, PKD1, RafB
CCKA receptor
  CCK stimulation of PKCθ activation mediated by the high affinity state CCKA receptor: 30%
PKCθ / MALT-1
  association of PKCθ with MALT-1: but not with MALT-1, Bcl-10, 14-3-3γ or Cbl
PKCθ / p85 PI3K
  association of PKCθ with p85 PI3K: but not an association with p85 PI3K
Phospholipase D
  CCKA receptor state mediating phospholipase D activation: mediated entirely by the activation of the high affinity receptor state
PKCmu (PKD1)
  CCK concentration for maximal PKCmu (PKD1) activation: 10 nM
PKCθ / 14-3-3γ
  association of PKCθ with 14-3-3γ: but not with MALT-1, Bcl-10, 14-3-3γ or Cbl
